Experimental data: ChEMBL document CHEMBL1126902, “Synthesis, chemical reactivity, and antitumor evaluation of congeners of carmethizole hydrochloride, an experimental "acylated vinylogous carbinolamine" tumor inhibitor” (J Med Chem, 1993)
pIC50: −log10 of the molar value.

Key:
[1] = Change in tumor cell population in ip implanted LOX amelanotic melanoma in mice after administration of compound at 24.75 mg/kg; assay type: functional, Mus musculus; settings: route intraperitoneal
Method in brief: (§1)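 Female CD2F1 mice were implanted ip with ascitic fluid holding ca. 1.7×10^6 LOX cells. Dosing was ip on days 1, 5 and 9, starting 24 h after implantation, by exact body weight, as a solution or suspension in saline plus Tween 80, freshly prepared daily. KE is the net log change in viable tumor cells from start to end of treatment. Bracketed KE assumes Poisson survival, with 60-day survivors tumor-free.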

[2] = Percent increase in life span of dying mice tested in vivo at 49.5 mg/kg against ip implanted LOX amelanotic melanoma in mice (60-day survivors); assay type: functional; settings: Mus musculus, 1440 h, route intraperitoneal
Method in brief: (§2)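 Female CD2F1 mice implanted ip with ascitic fluid carrying ca. 1.7×10^6 LOX amelanotic melanoma cells. Drug given ip on days 1, 5 and 9, starting 24 h after implant, dosed by exact body weight; solutions or suspensions made fresh daily. %ILS is from the median day of death of dying mice versus controls, excluding 60-day survivors.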

[3] = tested on: P388; assay: Change in tumor cell population in ip implanted P388 Leukemia in mice after administration of compound at 12.4 mg/kg; assay type: functional, Mus musculus; settings: route intraperitoneal
Method in brief: (§3)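 Female Portage-CD2F1 mice were inoculated ip with ascitic fluid holding ca. 5.2×10^6 P388 cells. Dosing was ip on days 1-5, starting 24 h after inoculation, by average body weight, as a solution or suspension in saline plus Tween 80. KE is the net log change in viable tumor cell population from start to end of the treatment period.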

[4] = Percent increase in life span of dying mice tested in vivo at 198 mg/kg against ip implanted LOX amelanotic melanoma in mice (60-day survivors); assay type: functional; settings: Mus musculus, 1440 h, route intraperitoneal; method in brief: as §2
[5] = Change in tumor cell population in ip implanted LOX amelanotic melanoma in mice after administration of compound at 99 mg/kg; assay type: functional, Mus musculus; settings: route intraperitoneal; method in brief: as §1
[6] = Change in tumor cell population in ip implanted LOX amelanotic melanoma in mice after administration of compound at 198 mg/kg; assay type: functional, Mus musculus; settings: route intraperitoneal; method in brief: as §1
[7] = Change in tumor cell population in ip implanted LOX amelanotic melanoma in mice after administration of compound at 49.5 mg/kg; assay type: functional, Mus musculus; settings: route intraperitoneal; method in brief: as §1
[8] = tested on: P388; assay: Change in tumor cell population in ip implanted P388 Leukemia in mice after administration of compound at 49.5 mg/kg; assay type: functional, Mus musculus; settings: route intraperitoneal
Method in brief: (§4)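 P388 leukemia: ascitic fluid with ca. 5.2×10^6 cells inoculated ip into Portage-CD₂F₁ female mice. Drug given ip on days 1-5, starting 24 h after inoculation, dosed by average body weight. Vehicle was saline plus Tween 80, as a solution or suspension. KE = net log change in viable tumor cells from start to end of treatment.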

[9] = tested on: P388; assay: Percent increase in life span of dying mice tested in vivo at 49.5 mg/kg against ip implanted P388 Leukemia in mice; assay type: functional; settings: Mus musculus, route intraperitoneal
Method in brief: (§5)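 Portage-CD2F1 female mice inoculated ip with ascitic fluid carrying ca. 5.2×10^6 P388 leukemia cells. Drug given ip daily on days 1-5, starting 24 h after inoculation, dosed by average body weight. %ILS is from the median day of death of dying mice versus controls.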

[10] = tested on: P388; assay: Change in tumor cell population in ip implanted P388 Leukemia in mice after administration of compound at 99 mg/kg; assay type: functional, Mus musculus; settings: route intraperitoneal; method in brief: as §4
[11] = tested on: P388; assay: Percent increase in life span of dying mice tested in vivo at 12.4 mg/kg against ip implanted P388 Leukemia in mice; assay type: functional; settings: Mus musculus, route intraperitoneal; method in brief: as §5
[12] = Percent increase in life span of dying mice tested in vivo at 99 mg/kg against ip implanted LOX amelanotic melanoma in mice (60-day survivors); assay type: functional; settings: Mus musculus, 1440 h, route intraperitoneal
Method in brief: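 Nude CD2F1 female mice were implanted ip with ascitic fluid containing ca. 1.7×10^6 LOX amelanotic melanoma cells. Drug was given ip on days 1, 5 and 9, starting 24 h after implantation, and dosed by exact body weight. Solutions or suspensions were made fresh daily in saline plus Tween 80. %ILS was calculated from the median day of death of dying mice versus controls, excluding 60-day survivors.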

[13] = tested on: P388; assay: Percent increase in life span of dying mice tested in vivo at 99 mg/kg against ip implanted P388 Leukemia in mice; assay type: functional; settings: Mus musculus, route intraperitoneal
Method in brief: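 Portage-CD2F1 female mice were inoculated ip with ascitic fluid containing ca. 5.2×10^6 P388 leukemia cells. Drug was given ip daily on days 1-5, starting 24 h after inoculation, and dosed by average body weight. %ILS was calculated from the median day of death of dying mice versus controls.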

[14] = tested on: P388; assay: Percent increase in life span of dying mice tested in vivo at 24.8 mg/kg against ip implanted P388 Leukemia in mice; assay type: functional; settings: Mus musculus, route intraperitoneal; method in brief: as §5
[15] = tested on: P388; assay: Change in tumor cell population in ip implanted P388 Leukemia in mice after administration of compound at 24.8 mg/kg; assay type: functional, Mus musculus; settings: route intraperitoneal; method in brief: as §3
[16] = Percent increase in life span of dying mice tested in vivo at 24.75 mg/kg against ip implanted LOX amelanotic melanoma in mice (60-day survivors); assay type: functional; settings: Mus musculus, 1440 h, route intraperitoneal; method in brief: as §2
[17] = tested on: L1210 (Mus musculus); assay: Concentration required to inhibit tumor growth in L1210, murine lymphocytic leukemia cell line
[18] = tested on: LOX amelanotic melanoma (human); assay: Percent increase in life span of dying mice tested in vivo at 25 mg/kg against ip implanted LOX amelanotic melanoma in mice (60-day survivors); settings: Mus musculus, 1440 h
[19] = Change in tumor cell population in ip implanted LOX amelanotic melanoma in mice after administration of compound at 50 mg/kg; assay type: functional, Mus musculus; settings: route intraperitoneal; method in brief: as §1
[20] = tested on: P388; assay: Change in tumor cell population in ip implanted P388 Leukemia in mice after administration of compound at 100 mg/kg; toxic; assay type: functional, organism-based; design: dose 100 mg/kg; settings: Mus musculus; method in brief: as §3
[21] = tested on: P388; assay: Percent increase in life span of dying mice tested in vivo at 25 mg/kg against ip implanted P388 Leukemia in mice; assay type: functional; settings: Mus musculus, route intraperitoneal; method in brief: as §5
[22] = tested on: P388; assay: Change in tumor cell population in ip implanted P388 Leukemia in mice after administration of compound at 25 mg/kg; assay type: functional, Mus musculus; settings: route intraperitoneal; method in brief: as §3
[23] = tested on: P388; assay: Percent increase in life span of dying mice tested in vivo at 50 mg/kg against ip implanted P388 Leukemia in mice; assay type: functional; settings: Mus musculus, route intraperitoneal; method in brief: as §5
[24] = Concentration required to inhibit tumor growth in […], human breast adenocarcinoma cell line; assay type: functional
Method in brief: (§6)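 Cells grown in RPMI 1640 with 5% fetal calf serum, 5% NuSerum IV and 20 mM HEPES, seeded and allowed to adhere overnight. Compound dissolved in RPMI-1640 plus HEPES and tested over a 5 log range (10 concentrations) for 72 h. Read-out by sulforhodamine B assay. Median-effect dose derived by nonlinear regression of the concentration-effect curve.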

[25] = Percent increase in life span of dying mice tested in vivo at 50 mg/kg against ip implanted LOX amelanotic melanoma in mice (60-day survivors); assay type: functional; settings: Mus musculus, 1440 h, route intraperitoneal; method in brief: as §2
[26] = tested on: P388; assay: Percent increase in life span of dying mice tested in vivo at 12.5 mg/kg against ip implanted P388 Leukemia in mice; assay type: functional; settings: Mus musculus, route intraperitoneal; method in brief: as §5
[27] = tested on: A549; assay: Concentration required to inhibit tumor growth in A549, human lung carcinoma (NSCLC) cell line; assay type: functional, cell-based; method in brief: as §6
[28] = Percent increase in life span of dying mice tested in vivo at 100 mg/kg against ip implanted LOX amelanotic melanoma in mice (60-day survivors); assay type: functional; settings: Mus musculus, 1440 h, route intraperitoneal; method in brief: as §2
[29] = tested on: HT-29; assay: Concentration required to inhibit tumor growth in HT29, human colon adenocarcinoma cell line; assay type: functional, cell-based; method in brief: as §6
[30] = tested on: P388; assay: Change in tumor cell population in ip implanted P388 Leukemia in mice after administration of compound at 12.5 mg/kg; assay type: functional, Mus musculus; settings: route intraperitoneal; method in brief: as §3
[31] = Change in tumor cell population in ip implanted LOX amelanotic melanoma in mice after administration of compound at 100 mg/kg; assay type: functional, Mus musculus; settings: route intraperitoneal; method in brief: as §1
[32] = tested on: Mus musculus; assay: Change in tumor cell population in ip implanted LOX amelanotic melanoma in mice after administration of compound at 200 mg/kg; toxic; assay type: functional, organism-based; design: dose 200 mg/kg; method in brief: as §1
[33] = tested on: LOX amelanotic melanoma (human); assay: Change in tumor cell population in ip implanted LOX amelanotic melanoma in mice after administration of compound at 25 mg/kg; settings: route intraperitoneal
[34] = Percent increase in life span of dying mice tested in vivo at 200 mg/kg against ip implanted LOX amelanotic melanoma in mice (60-day survivors); assay type: functional; settings: Mus musculus, 1440 h, route intraperitoneal; method in brief: as §2
[35] = tested on: P388; assay: Change in tumor cell population in ip implanted P388 Leukemia in mice after administration of compound at 50 mg/kg; toxic; assay type: functional, organism-based; design: dose 50 mg/kg; settings: Mus musculus; method in brief: as §4
[36] = tested on: P388; assay: Percent increase in life span of dying mice tested in vivo at 100 mg/kg against ip implanted P388 Leukemia in mice; assay type: functional; settings: Mus musculus, route intraperitoneal; method in brief: as §5
[37] = Concentration required to inhibit tumor growth in PSN-1, human pancreatic carcinoma cell line; assay type: functional
Method in brief: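 PSN-1 pancreatic carcinoma cells exposed to compound dissolved in RPMI-1640 plus HEPES at its maximum soluble concentration for 72 h. Read-out by sulforhodamine B colorimetric assay.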

CCC[S+]([O-])c1nc(COC(=O)NC)c(COC(=O)NC)n1C (stereo not drawn)
KE [1]: 1.7 | ILS at 49.5 mg/kg [2]: 15% | KE [3]: 1.4 | ILS at 198 mg/kg [4]: 21% | KE [5]: 1.6 | KE [6]: 0.8 | KE [7]: 1 | KE [8]: 0.9 | ILS at 49.5 mg/kg [9]: 27% | KE [10]: 0.9 | ILS at 12.4 mg/kg [11]: 10% | ILS at 99 mg/kg [12]: 1% | ILS at 99 mg/kg [13]: 27% | ILS at 24.8 mg/kg [14]: 25% | KE [15]: 1 | ILS at 24.75 mg/kg [16]: -2%

CNC(=O)OCc1nc(SC)n(C)c1COC(=O)NC
pIC50 [17]: 5.37 | ILS at 25 mg/kg [18]: 34% | KE [19]: -2.9 | KE [20]: Toxic | ILS at 25 mg/kg [21]: 96% | KE [22]: -4.1 | ILS at 50 mg/kg [23]: 17% | pIC50 [24]: 3.46 | ILS at 50 mg/kg [25]: 117% | ILS at 12.5 mg/kg [26]: 59% | pIC50 [27]: 3.66 | ILS at 100 mg/kg [28]: 143% | pIC50 ([29]; Homo sapiens, HT-29): 3.79 | pIC50 ([29]; ht-29): 3.97 | KE [30]: -1.5 | KE [31]: -4 | KE [32]: Toxic | KE [33]: 0.3 | ILS at 200 mg/kg [34]: -24% | KE [35]: Toxic | ILS at 100 mg/kg [36]: -34% | pIC50 [37]: 3.96
